# Results reported in ChEMBL document CHEMBL1141512, “Arylsulfonamide CB2 receptor agonists: SAR and optimization of CB2 selectivity” (Bioorg Med Chem Lett, 2008).
# Key:
# Cannabinoid receptor 2 [1] = target: T1, Cannabinoid receptor 2 (Homo sapiens, UniProt P34972); test: Agonist activity at human CB2 receptor expressed in CHO cells assessed as inhibition of forskolin-stimulated cAMP level relative to CP-55940; assay type: functional, cell-based; design: Activity: scale not given: the % may be the effect or the level left
# How it was run: (§1)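 CHO cells stably expressing human CB2 or CB1 were seeded at 5000 cells/well and grown overnight at 37 °C. Compounds were added in stimulation buffer (1 mM IBMX, 0.25% BSA, 10 µM forskolin) for 30 min at 37 °C. cAMP was measured in lysates with a cAMP kit; 100% = forskolin-stimulated cAMP versus level with 200 nM CP-55940. EC50 came from a four-parameter logistic fit; efficacy is relative to CP-55940. Each run was triplicate, at least three times.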
# Homo sapiens = species on record: Homo sapiens; test: Selectivity for human CB2 receptor over human CB1 receptor by cAMP assay; how it was run: as §1
# Cannabinoid receptor 2 [2] = target: T1, Cannabinoid receptor 2; test: Agonist activity at human CB2 receptor expressed in CHO cells assessed as inhibition of forskolin-stimulated cAMP level; assay type: functional, cell-based
# How it was run: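 CHO cells expressing human CB2, 5000 cells/well, incubated overnight at 37 °C. Compounds given in stimulation buffer with 1 mM IBMX, 0.25% BSA and 10 µM forskolin for 30 min at 37 °C. Cells lysed and cAMP read by enzyme-fragment kit. Forskolin-stimulated cAMP versus cAMP with 200 nM CP-55940 defines 100%. EC50 from four-parameter logistic fit. Triplicate, at least three runs.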
# Cannabinoid receptor 1 = Cannabinoid receptor 1 (Homo sapiens, UniProt P21554); test: Displacement of [3H]CP-55940 from human CB1 receptor expressed in HEK cells; assay type: cell-based, HEK293
# How it was run: (§2)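 SPA binding with HEK membranes expressing human CB1 (2.5 µg/well) or CB2 (2 µg/well) on poly-L-lysine beads. Buffer: 50 mM Tris pH 7.5, 2.5 mM EDTA, 5 mM MgCl2, 0.8% fatty-acid-free BSA. Compounds at 1e-5 to 1e-10 M. [3H]-CP-55940 final 2.5 nM (CB1) or 4 nM (CB2). IC50 from four-parameter logistic fit, converted to Ki by Cheng-Prusoff.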
# Cannabinoid receptor 2 [3] = target: T1, Cannabinoid receptor 2; test: Displacement of [3H]CP-55940 from human CB2 receptor expressed in HEK cells; assay type: cell-based, HEK293; how it was run: as §2
# T1 sequence (P34972 whole entry): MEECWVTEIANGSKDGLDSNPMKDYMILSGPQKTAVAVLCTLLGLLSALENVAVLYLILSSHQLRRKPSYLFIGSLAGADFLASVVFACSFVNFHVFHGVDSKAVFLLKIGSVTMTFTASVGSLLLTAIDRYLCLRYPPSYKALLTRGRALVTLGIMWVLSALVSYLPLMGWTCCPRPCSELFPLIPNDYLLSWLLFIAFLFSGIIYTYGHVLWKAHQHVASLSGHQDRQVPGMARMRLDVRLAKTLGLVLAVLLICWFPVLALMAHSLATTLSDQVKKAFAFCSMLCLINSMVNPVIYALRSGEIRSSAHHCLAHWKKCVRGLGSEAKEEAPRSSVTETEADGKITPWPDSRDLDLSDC
# Sequence of Cannabinoid receptor 1 (P21554 whole entry): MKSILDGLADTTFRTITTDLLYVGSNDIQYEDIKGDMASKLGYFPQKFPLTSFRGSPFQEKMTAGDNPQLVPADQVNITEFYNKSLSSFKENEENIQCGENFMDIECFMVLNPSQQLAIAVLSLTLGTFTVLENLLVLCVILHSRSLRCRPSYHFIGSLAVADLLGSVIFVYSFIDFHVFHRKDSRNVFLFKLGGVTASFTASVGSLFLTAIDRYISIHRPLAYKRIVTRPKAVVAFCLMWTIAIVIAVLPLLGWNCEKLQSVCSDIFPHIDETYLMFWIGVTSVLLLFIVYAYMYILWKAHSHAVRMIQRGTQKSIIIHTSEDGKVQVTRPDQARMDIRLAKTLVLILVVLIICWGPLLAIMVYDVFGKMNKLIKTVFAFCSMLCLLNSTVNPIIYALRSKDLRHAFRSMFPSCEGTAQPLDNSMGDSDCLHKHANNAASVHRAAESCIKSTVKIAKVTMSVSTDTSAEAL
SMILES,Activity (Cannabinoid receptor 2 [1]) [%],Selectivity ratio (Homo sapiens),EC50 (Cannabinoid receptor 2 [2]) [nM],Ki (Cannabinoid receptor 1) [nM],Ki (Cannabinoid receptor 2 [3]) [nM],Emax (Cannabinoid receptor 2 [1]) [%]
Cc1ccc(C(=O)N2CCC3CCCCC3C2)cc1S(=O)(=O)N1CCSCC1 (stereo not drawn),90,3250,1,,,
Cc1ccc(C(=O)N[C@@H](C)C2CCCCC2)cc1S(=O)(=O)N1CCCCC1,73,2,5,,,
Cc1ccc(C(=O)Oc2cccc3cccnc23)cc1S(=O)(=O)N1CCCCC1,99,1,< 1,3,4,
Cc1ccc(C(=O)Nc2ccccc2C(F)(F)F)cc1S(=O)(=O)N1CCCCC1,92,96,2,,,
Cc1ccc(C(=O)N2CCC3CCCCC3C2)cc1S(=O)(=O)N1CCCCCC1 (stereo not drawn),100,3280,2,,,
Cc1ccc(C(=O)NC2CCCCC2)cc1S(=O)(=O)N1CCCC1,81,181,21,,,
COc1ccccc1NC(=O)c1ccc(C)c(S(=O)(=O)N2CCCCC2)c1,91,9,21,,,
Cc1ccc(C(=O)N2CCCC3CCCCC32)cc1S(=O)(=O)N1CCCCC1 (stereo not drawn),82,94,6,,,
Cc1ccc(C(=O)N2CCC3CCCCC3C2)cc1S(=O)(=O)N1CCC1 (stereo not drawn),94,> 1500,13,,,
O=C(NC1CCCCC1)c1cccc(S(=O)(=O)N2CCCC2)c1,,,> 20000,,,
Cc1ccc(C(=O)N2CCC3CCCCC3C2)cc1S(=O)(=O)N1CCOCC1 (stereo not drawn),104,2640,5,,,
Cc1ccc(C(=O)N2CC[C@@H]3CCCC[C@H]3C2)cc1S(=O)(=O)N1CCCCC1 (relative stereo),93,6890,1,,,
Cc1ccc(C(=O)N2CCC3CCCCC3C2)cc1S(=O)(=O)N1CCS(=O)(=O)CC1 (stereo not drawn),99,7740,2,,,
Cc1ccc(C(=O)N(C)C2CCCCC2)cc1S(=O)(=O)N1CCCCC1,86,38,119,,,
O=C(NC1CCCCC1)c1ccc(Cl)c(S(=O)(=O)N2CCCC2)c1,74,85,3,,,
Cc1ccc(C(=O)Nc2cccc3cccnc23)cc1S(=O)(=O)N1CCCCC1,100,7,4,,,
Cc1ccc(C(=O)NC2(C)CCCCC2)cc1S(=O)(=O)N1CCCCC1,58,,18,,,
O=C(c1ccc(C2CCCCC2)c(S(=O)(=O)N2CCCC2)c1)N1CCC2CCCCC2C1 (stereo not drawn),,,> 20000,,,
Cc1ccc(C(=O)N2CCCCC2)cc1S(=O)(=O)N1CCCCC1,,> 240,82,,,85
O=C(c1ccc(Cl)c(S(=O)(=O)N2CCCC2)c1)N1CC[C@@H]2CCCC[C@H]2C1 (relative stereo),89,3770,3,,,
Cc1ccc(C(=O)Nc2ccccc2)cc1S(=O)(=O)N1CCCCC1,74,6,139,,,
COc1ccc2c(c1)c(CCN1CCOCC1)c(C)n2C(=O)c1cccc(Cl)c1Cl,44,,0.65,,,

SMILES,Activity (Cannabinoid receptor 2 [1]) [%],Selectivity ratio (Homo sapiens),EC50 (Cannabinoid receptor 2 [2]) [nM],Ki (Cannabinoid receptor 1) [nM],Ki (Cannabinoid receptor 2 [3]) [nM],Emax (Cannabinoid receptor 2 [1]) [%]
O=C(c1ccc(Cl)c(S(=O)(=O)N2CCCC2)c1)N1CCC2CCCCC2C1 (stereo not drawn),93,520,4,,,
Cc1ccc(C(=O)N2CCC3CCCCC3C2)cc1S(=O)(=O)NC(C)C (stereo not drawn),101,0.1,2280,,,
CC(C)c1ccc(C(=O)N2CCC3CCCCC3C2)cc1S(=O)(=O)N1CCCC1 (stereo not drawn),101,2860,0.4,,,
Cc1ccc(C(=O)Nc2cccc(Cl)c2)cc1S(=O)(=O)N1CCCCC1,80,31,27,,,
Cc1ccc(C(=O)N2CCC3CCCCC3C2)cc1S(=O)(=O)N1CCN(C(C)C)CC1 (stereo not drawn),45,,588,,,
Cc1ccc(C(=O)N(C)c2ccccc2Cl)cc1S(=O)(=O)N1CCCCC1,,,> 20000,,,
Cc1ccc(C(=O)N2CCC3CCCCC3C2)cc1S(=O)(=O)N1CCC(O)CC1 (stereo not drawn),86,37,215,,,
Cc1ccccc1NC(=O)c1ccc(C)c(S(=O)(=O)N2CCCCC2)c1,76,1.5,154,,,
Cc1ccc(C(=O)Nc2ccccc2S(C)(=O)=O)cc1S(=O)(=O)N1CCCCC1,96,66,6,,,
Cc1ccc(C(=O)NC2CCCCC2)cc1S(=O)(=O)N1CCCCC1,86,24,14,,,
Cc1ccc(C(=O)N2CCC3CCCCC3C2)cc1S(=O)(=O)N1CCCC1 (stereo not drawn),94,2240,4,,,
Cc1ccc(C(=O)Nc2ccc(Cl)cc2)cc1S(=O)(=O)N1CCCCC1,117,,14100,,,
Cc1ccc(C(=O)Nc2ccccc2Cl)cc1S(=O)(=O)N1CCCCC1,89,13,5,,,
Cc1ccc(C(=O)N2CCC3CCCCC3C2)cc1S(=O)(=O)NCC(C)C (stereo not drawn),96,939,14,,,
Cc1ccc(C(=O)N2CCC3CCCCC3C2)cc1S(=O)(=O)N1CCCCC1 (stereo not drawn),95,4330,1.5,,,
Cc1ccc(C(=O)Nc2nccc3ccccc23)cc1S(=O)(=O)N1CCCCC1,98,25,1,,,
O=C(NCC1CCOCC1)c1cnc(Nc2ccc(Cl)cc2Cl)nc1C(F)(F)F,95,> 470,,,,
Cc1ccc(C(=O)N2CCC3CCCCC3C2)cc1S(=O)(=O)Nc1ccccc1 (stereo not drawn),,,> 20000,,,
O=C(c1cccc(S(=O)(=O)N2CCCC2)c1)N1CC[C@@H]2CCCC[C@H]2C1 (relative stereo),,,> 20000,,,
CC(C)c1ccc(C(=O)NC2CCCCC2)cc1S(=O)(=O)N1CCCC1,86,60,4,,,
Cc1ccc(C(=O)Nc2ccc3ccccc3n2)cc1S(=O)(=O)N1CCCCC1,45,,195,,,
Cc1ccc(C(=O)N[C@H](C)C2CCCCC2)cc1S(=O)(=O)N1CCCCC1,85,45,18,,,
